From ChEMBL document CHEMBL1145956, “Indanylidenes. 2. Design and synthesis of (E)-2-(4-chloro-6-fluoro-1-indanylidene)-N-methylacetamide, a potent antiinflammatory and analgesic agent without centrally acting muscle relaxant activity” (2003)

What was measured:
[1] = test system: Mus musculus; test: Percent inhibition of muscle relaxant profile evaluated by straub tail assay when administered intraperitoneally at 100 mg/kg in mouse; format: functional; settings: route intraperitoneal; for % effect at 100 mg/kg: Mus musculus
Outline: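 Morphine-induced Straub tail model of muscle relaxant activity, mouse. Compound given intraperitoneally at 100 mg/kg and read out as % inhibition.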

[2] = test system: Rattus norvegicus; test: Antiinflammatory activity against 3h carrageenan pleurisy (cells) in rat peroral administration; format: functional; settings: po
Outline: (§1)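 Rat 3 h carrageenan pleurisy model, read out as pleural cell count and as edema. Compounds given orally, either as % inhibition at 20 mg/kg or as ED50 in mg/kg. Each compound tested two or three times.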

[3] = test system: Rattus norvegicus; test: Antiinflammatory activity against 3h carrageenan pleurisy (edma) in rat peroral administration; format: functional; settings: po; outline: as §1
[4] = test system: Rattus norvegicus; test: Inhibition of trypsin hyperalgesia when administered perorally in rat; format: functional
Outline: (§2)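 Rat trypsin hyperalgesia model for mild analgesia. Compounds given orally, either as % inhibition at 20 mg/kg or as ED50 in mg/kg. Each compound tested two or three times.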

[5] = test system: Rattus norvegicus; test: Percent inhibition of analgesia activity when administered perorally at 20 mg/kg in rat; format: functional; outline: as §2
[6] = test system: Rattus norvegicus; test: Antiinflammatory activity against 3h carrageenan pleurisy (cells) in rat at 20 mg/kg peroral administration; format: functional; settings: route oral; outline: as §1
[7] = test system: Rattus norvegicus; test: Antiinflammatory activity against 3h carrageenan pleurisy (edma) in rat at 20 mg/kg peroral administration; format: functional; settings: route oral; outline: as §1
[8] = test system: Mus musculus; test: Effective dose required for muscle relaxant profile evaluated by straub tail assay when administered perorally in mouse; format: functional; settings: po
Outline: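 Morphine-induced Straub tail model of muscle relaxant activity, mouse, with oral dosing. Oral testing followed only where ip inhibition at 100 mg/kg exceeded 50%. At least three doses, N=6 animals per dose group. ED50 in mg/kg.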

[9] = Ratio of rotarod to that of straub tail; format: functional
Outline: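 Ratio of oral rotorod ED50 (sedation) to oral ED50 in the morphine-induced Straub tail test. Only compounds giving >50% inhibition in the Straub tail test at 100 mg/kg ip went on to oral testing in both assays. Each assay generally used at least three doses with N=6 animals per dose group; variability approximately 15%.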

[10] = test system: Mus musculus; test: Effective dose required for muscle relaxant profile in mouse by rotarod assay, when compound administered perorally; format: functional; settings: po
Outline: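 Rotorod model of sedation, mouse, with oral dosing. Used for compounds that passed the Straub tail ip screen. At least three doses, N=6 animals per dose group. ED50 in mg/kg.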

[11] = Ratio of rotarod to that of staub tail; format: functional
Outline: (§3)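 Oral rotorod ED50 divided by oral Straub tail ED50, both in mouse, as an index of sedative potential. Each ED50 from at least three doses, N=6 animals per dose.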

[12] = Ratio of rotarod to that of staub tail; ND is activity not determined.; format: functional; outline: as §3
[13] = test system: Rattus norvegicus; test: Antiinflammatory activity against 3h carrageenan pleurisy (edma) in rat mg/kg peroral administration; format: functional; settings: po; outline: as §1
[14] = species on record: Rattus norvegicus; test: Antiinflammatory activity against trypsin hyperalgesia in rat at peroral dose of compound; settings: po
[15] = Rattus norvegicus, po, read-out: ED50

CNC(=O)/C=C1\CCc2c(Cl)cc(F)cc21
% effect at 100 mg/kg ([1]; ip): 50%
ED50 [2]: 8 mg/kg
ED50 [3]: 5 mg/kg
ED50 [4, 15]: 1.4 mg/kg
inhibition in vivo at 20 mg/kg ([5]; route oral): 100%

NC(=O)/C=C1\CCc2c(Br)cc(F)cc21
ED50 [2]: > 20 mg/kg
ED50 [3]: > 20 mg/kg

Cc1cc(F)cc2c1CC/C2=C\C(=O)NC1CC1
inhibition in vivo at 20 mg/kg [6]: 5%
inhibition in vivo at 20 mg/kg [7]: 7%
inhibition in vivo at 20 mg/kg ([5]; route oral): 97%

Cc1cc(F)cc2c1CC/C2=C\C(N)=O
% effect [1]: 0%
inhibition in vivo at 20 mg/kg [6]: 11%
inhibition in vivo at 20 mg/kg [7]: 24%
ED50 [4, 15]: 10 mg/kg
inhibition in vivo at 20 mg/kg ([5]; Rattus norvegicus, po): 92%

NC(=O)/C=C1\CCc2c(F)cc(F)cc21
ED50 [8]: 68.7 mg/kg
inhibition in vivo at 100 mg/kg ([1]; ip): 100%
ED50 [7]: 15 mg/kg
Ratio [9]: 2
ED50 [2]: 19 mg/kg
ED50 [4, 15]: 4 mg/kg
inhibition in vivo at 20 mg/kg ([5]; route oral): 100%

CNC(=O)/C=C1\CCc2c(Cl)cc(Cl)cc21
ED50 [8]: > 100 mg/kg
% effect at 100 mg/kg ([1]; ip): 83%
inhibition in vivo at 20 mg/kg [6]: 9%
inhibition in vivo at 20 mg/kg ([5]; Rattus norvegicus, po): 12%

NC(=O)/C=C1\CCc2c(Cl)cc(F)cc21 (stereo in doubt) [listing 1 of 2 here]
ED50 [8]: 73 mg/kg
ED50 [10]: 96 mg/kg
ED50 [4, 15]: 7 mg/kg
inhibition in vivo at 20 mg/kg ([5]; Rattus norvegicus, po): 70%

O=C(/C=C1\CCc2c(Cl)cc(F)cc21)NC1CC1
ED50 [8]: 44 mg/kg
ED50 [10]: 44 mg/kg
% effect at 100 mg/kg ([1]; ip): 100%
ED50 [4, 15]: 0.9 mg/kg
Ratio [11]: 1
inhibition in vivo at 20 mg/kg ([5]; Rattus norvegicus, po): 75%

NC(=O)/C=C1\CCc2c(Cl)cc(F)cc21 (stereo in doubt) [listing 2 of 2 here]
Ratio [12]: 1.3

NC(=O)/C=C1\CCc2cc(Cl)cc(Cl)c21
ED50 [8]: < 100 mg/kg
ED50 [10]: 55 mg/kg
% effect at 100 mg/kg ([1]; ip): 100%
ED50 [6]: 5 mg/kg
ED50 [7]: 34 mg/kg
ED50 [4, 15]: > 10 mg/kg
inhibition in vivo at 20 mg/kg ([5]; Rattus norvegicus, po): 79%

CNC(=O)/C=C1\CCc2c(C)cc(F)cc21
% effect at 100 mg/kg ([1]; ip): 67%
inhibition in vivo at 20 mg/kg [6]: 15%
inhibition in vivo at 20 mg/kg [7]: 40%
inhibition in vivo at 20 mg/kg ([5]; Rattus norvegicus, po): 77%

NC(=O)/C=C1\CCc2c(Cl)cc(Cl)cc21
% effect [1]: 0%
ED50 [2]: 25 mg/kg
ED50 [3]: 20 mg/kg
ED50 [4, 15]: 4.1 mg/kg

O=C(/C=C1\CCc2c(F)cc(Cl)cc21)NC1CC1
inhibition in vivo at 20 mg/kg ([5]; Rattus norvegicus, po): 31%

Cc1cc(Cl)c2c(c1)/C(=C/C(N)=O)CC2
ED50 [2]: > 25 mg/kg
ED50 [13]: > 25 mg/kg

O=C(/C=C1\CCc2cc(Cl)c(F)cc21)NC1CC1
inhibition in vivo at 20 mg/kg ([5]; Rattus norvegicus, po): 27%

CC(C)Cc1ccc(C(C)C(=O)O)cc1 (centres undefined) [IBUPROFEN]
ED50 [6]: 34 mg/kg
ED50 [7]: 8 mg/kg

NC(=O)/C=C1\CCc2c(F)cc(Cl)cc21
% effect at 100 mg/kg ([1]; ip): 33%
inhibition in vivo at 20 mg/kg [6]: 34%
inhibition in vivo at 20 mg/kg [7]: 36%
ED50 [4, 15]: > 10 mg/kg

NC(=O)/C=C1\CCc2cc(Cl)c(F)cc21
ED50 [8]: 50 mg/kg
ED50 [10]: 56 mg/kg
% effect at 100 mg/kg ([1]; ip): 100%
Ratio [11]: 1.1
inhibition in vivo at 20 mg/kg ([5]; Rattus norvegicus, po): 19%

CNC(=O)/C=C1\CCc2cc(Cl)cc(Cl)c21
% effect at 100 mg/kg ([1]; ip): 50%
inhibition in vivo at 20 mg/kg [6]: 0%
inhibition in vivo at 20 mg/kg [7]: 34%
inhibition in vivo at 20 mg/kg ([5]; Rattus norvegicus, po): 22%

COc1ccc2cc([C@H](C)C(=O)O)ccc2c1 [NAPROXEN]
ED50 [14]: 14 mg/kg

CNC(=O)/C=C1\CCc2cc(Cl)c(F)cc21
% effect at 100 mg/kg ([1]; ip): 17%
inhibition in vivo at 20 mg/kg ([5]; Rattus norvegicus, po): 22%

NC(=O)/C=C1\CCc2c(Cl)cc(F)cc21 (stereo in doubt; 3)
% effect [1]: 0%
ED50 [2]: 11 mg/kg
ED50 [3]: 11 mg/kg
ED50 [4]: 4 mg/kg
Inhibition ([5]; route oral, 20 mg/kg): 79%
